# This is a sample that favours compounds with a hit; in the whole collection about 2.3% have one here.
# TRPC6 inhibitor – blocks the mouse TRPC6 cation channel | AID 2553 | HEK293-TRPC6, membrane potential dye, ACh-evoked depolarization; stronger effect = lower value | Q61143 | 310,000 compounds, 1.1% hits | B-score at 10 µM;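 active = B-score under library mean minus 3 SD, initial fluorescence not abnormally high, positive integrated signal ratio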;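 also: B-score derived from integrated fluorescence ratio over the kinetic read; more negative B-score means stronger inhibition of depolarization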
# Target sequence (Q61143 whole entry, looked up): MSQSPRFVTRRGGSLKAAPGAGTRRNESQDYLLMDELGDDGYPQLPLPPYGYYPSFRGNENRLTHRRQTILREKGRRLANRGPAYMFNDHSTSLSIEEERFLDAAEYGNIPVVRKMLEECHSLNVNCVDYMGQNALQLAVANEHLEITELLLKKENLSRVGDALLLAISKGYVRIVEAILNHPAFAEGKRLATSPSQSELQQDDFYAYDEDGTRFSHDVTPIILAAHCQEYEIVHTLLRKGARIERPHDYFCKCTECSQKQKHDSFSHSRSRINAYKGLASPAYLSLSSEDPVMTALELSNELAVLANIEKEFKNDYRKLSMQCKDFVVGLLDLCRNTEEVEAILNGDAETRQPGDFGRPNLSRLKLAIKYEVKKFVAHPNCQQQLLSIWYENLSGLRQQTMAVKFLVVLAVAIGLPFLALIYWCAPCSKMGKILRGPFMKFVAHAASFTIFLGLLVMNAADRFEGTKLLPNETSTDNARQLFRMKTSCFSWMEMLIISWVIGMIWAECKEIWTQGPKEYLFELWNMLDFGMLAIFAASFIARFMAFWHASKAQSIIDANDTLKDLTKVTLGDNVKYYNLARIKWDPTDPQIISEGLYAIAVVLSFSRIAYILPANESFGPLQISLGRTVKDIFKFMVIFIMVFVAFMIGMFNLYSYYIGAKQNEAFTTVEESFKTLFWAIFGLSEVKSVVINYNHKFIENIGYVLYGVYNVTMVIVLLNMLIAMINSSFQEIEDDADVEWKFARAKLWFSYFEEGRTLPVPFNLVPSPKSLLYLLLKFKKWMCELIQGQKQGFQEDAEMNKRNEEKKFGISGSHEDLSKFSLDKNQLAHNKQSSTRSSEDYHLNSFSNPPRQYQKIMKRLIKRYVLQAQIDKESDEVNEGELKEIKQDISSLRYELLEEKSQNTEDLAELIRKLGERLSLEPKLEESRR
# TRPC4 potent – allosterically enhances the mouse TRPC4 cation channel; Q9QUQ5; HEK293 TRPC4beta/mu-opioid, DAMGO EC20, Fluo-4 Ca2+ flux; stronger effect = higher value; B-score at 10 µM; 310,000 compounds, 0.42% hits; AID 2227;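 active = B-score of calcium response area above 5 SD of library B-scores, with initial fluorescence ratio within 5 SD of library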;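 also: B-score of integrated fluorescence ratio over time as area under calcium response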
# TRPC6 activator – mouse TRPC6 channel activation. Q61143. HEK293-TRPC6 membrane potential dye fluorescence; stronger effect = higher value. B-score at 10 µM. 310,000 compounds, 0.13% hits. AID 2550;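 active = B-score of the integrated fluorescence ratio above library mean plus 3 SD, and starting fluorescence ratio within library mean plus 5 SD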;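 also: higher score means more depolarization so channel activation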
# TRPC4 inh – TRPC4 (mouse) channel inhibition | Q9QUQ5 | HEK293 TRPC4beta/mu-opioid, DAMGO-evoked Fluo4 calcium flux; stronger effect = lower value | B-score at 10 µM | 300,000 compounds, 0.39% hits | AID 2247;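 active = B-score over 3 SD under the library average, no early fluorescence shift, positive overall ratio signal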
#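 Material: HEK293 cells with stable TRPC4beta plus mu-opioid receptor expression / Probe or stimulus: DAMGO in two steps, submaximal then maximal / Compound: single concentration per test compound / Technique: kinetic Fluo4 fluorescence imaging of calcium influx / Read-out: per-well B score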
# TRPC4 act – opens the mouse TRPC4 cation channel; HEK293 TRPC4beta/mu-opioid, Fluo4 calcium fluorescence; stronger effect = higher value; B-score at 10 µM; 310,000 compounds, 0.49% hits; AID 2237;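 active = B-score above 5 SD of library B-scores, and initial fluorescence ratio not above library mean plus 5 SD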;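 also: positive B-score marks a calcium rise read as TRPC4 activation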
#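 Material: TRPC4beta and mu-opioid receptor HEK293 stable cells | Incubation: 45 min room-temperature Fluo4 loading, 110 s read | Detection: Kinetic Fluo4 calcium fluorescence | Measure: Integrated baseline-normalised fluorescence ratio, converted to per-well B score | Benchmarks: Low control buffer alone, high control maximal DAMGO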
# TRPC4 spec 2 – mouse TRPC4 off-target activity of TRPC6 inhibitors, second screen | shares compounds with TRPC6 inhibitor | HEK293 TRPC4/MOR, membrane potential dye fluorescence; channel activated by saturating DAMGO dose | inhibition, % at 10 µM | 920 compounds, 42% hits;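 active = compounds whose fluorescence signal differed from control wells by over 3 SD, either direction, in both duplicate plates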
# TRPC4 spec – tests whether TRPC6 inhibitors also affect mouse TRPC4 | shares compounds with TRPC6 inhibitor | HEK293 TRPC4/mu-opioid, membrane potential fluorescence | activity change, negative = inhibition, % at 10 µM | 920 compounds, 61% hits | AID 2777;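 active = rise or fall in signal beyond 3 SD of buffer-only wells in both replicate plates, either sign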;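 also: integrated kinetic ratio of fluorescence range over baseline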
# HEK293 MPD ctr 2-1 – second counter-screen for TRPC6 inhibitors: parental HEK293 cells | shares compounds with TRPC6 inhibitor | parental HEK293 membrane potential dye fluorescence; maximal acetylcholine challenge after compound addition | signal change vs control, % at 10 µM | 920 compounds, 31% hits | AID 2779;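 active = membrane potential signal moving either way by over 3 SD of the maximum-effect control, in both duplicate plates, meaning non-specific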
# HEK293 MPD ctr-1 – parental HEK293 nonspecific activity of TRPC6 inhibitors | shares compounds with TRPC6 inhibitor | parental HEK293 membrane potential dye fluorescence | membrane potential signal change, % at 10 µM | 920 compounds, 60% hits;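 active = membrane potential signal shifting up or down by more than 3 SD of buffer-only wells, on both duplicate plates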
# HEK293 MPD ctr-2 – checks TRPC6 modulator effects in parental HEK293 cells. shares compounds with TRPC6 inhibitor. membrane potential dye fluorescence. membrane potential signal change, % at 10 µM. 2,400 compounds, 51% hits. AID 488924;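 active = membrane potential signal moves up or down beyond 5 SD from buffer-only wells, on both duplicate plates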
# HEK293 MPD ctr 2-2 – second check of TRPC6 modulator effects in parental HEK293 cells; AID 488926; membrane potential dye fluorescence; after compound, maximal acetylcholine stimulation; inhibition, % at 10 µM; shares compounds with TRPC6 inhibitor; 2,400 compounds, 14% hits;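 active = membrane potential signal drops by more than 5 SD from the mean control signal, in both duplicate plates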;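 also: plate controls were acetylcholine ECmax control wells for no effect and buffer only wells for full effect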
# TRPC4/MOR mod – tests whether TRPC6 modulators also affect mouse TRPC4 | shares compounds with TRPC6 inhibitor | HEK293 TRPC4/mu-opioid, membrane potential fluorescence | percent change from control (negative = decrease, positive = increase), % at 10 µM | 2,400 compounds, 69% hits;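 active = membrane potential signal moved up or down beyond 5 SD of buffer control wells, in both duplicate plates, actives on both sides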;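 also: plate controls were assay buffer wells for no effect and DAMGO maximal-effect wells for full effect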
# TRPC4 ctr inh 2 – second check of whether TRPC6 modulators also affect mouse TRPC4; inhibition, % at 10 µM; shares compounds with TRPC6 inhibitor; HEK293 TRPC4/mu-opioid, membrane potential dye fluorescence; stimulated with maximal-effect DAMGO; AID 488928; 2,400 compounds, 55% hits;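 active = drop in membrane potential signal beyond 5 SD of the control wells in both duplicate plates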;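 also: TRPC4 counter screen for TRPC6 hits run under conditions tuned for TRPC6 not TRPC4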
# TRPC6 inh conf – confirmation of mouse TRPC6 inhibitors; shares compounds with TRPC6 inhibitor; HEK293-TRPC6, membrane potential dye, ACh-evoked depolarization; inhibition, % at 10 µM; 3,300 compounds, 43% hits; AID 488960;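 active = fluorescence ratio falls more than 5 SD below the full-stimulation control mean, in both duplicate runs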;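 also: integrated fluorescence ratio of peak minus minimum over baseline after agonist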
# TRPC6 act confirm – mouse TRPC6 activator confirmation | shares compounds with TRPC6 inhibitor | activation, % at 10 µM | AID 488961 | 2,800 compounds, 11% hits | HEK293-TRPC6 membrane potential dye fluorescence, FDSS;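 active = ratio signal rise beyond 5 SD above unstimulated control wells' mean, seen in both duplicate runs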;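 also: plate controls were buffer EC0 wells for no effect and acetylcholine ECmax response for full effect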
# Active calls of the source: *; i = inactive; · = not tested or not shown.
SMILES,TRPC6 inhibitor,TRPC4 potent,TRPC6 activator,TRPC4 inh,TRPC4 act,HEK293 MPD ctr-2,HEK293 MPD ctr 2-2,TRPC4/MOR mod,TRPC4 ctr inh 2,TRPC6 inh conf,TRPC6 act confirm,others
CCCCCSc1cc(OC)c(CCN(C)C)cc1OC,-5.3*,i,i,i,i,i,i,i,51.5%*,49.5%*,i,
CCCCn1c(N)c(C(=O)NCCN2CCOCC2)c2nc3ccccc3nc21,i,i,i,i,i,·,·,·,·,·,·,
COc1cc2c(cc1O)C[C@H]1NCCc3cc4c(c-2c31)OCO4,-9.05*,i,i,i,i,·,·,·,·,52.5%*,i,TRPC4 spec 2=70.5%*;TRPC4 spec=-27.7%*;HEK293 MPD ctr 2-1=i;HEK293 MPD ctr-1=-398.5%*
c1ccc2c(c1)CC1CNCc3cccc(c31)S2 (stereo unspecified),-7.08*,i,i,i,i,·,·,·,·,66.2%*,i,TRPC4 spec 2=62.0%*;TRPC4 spec=i;HEK293 MPD ctr 2-1=i;HEK293 MPD ctr-1=i
CN1C(C(=O)N2CCC3(CC2)OCCO3)=CC(c2ccc(F)cc2)=NS1(=O)=O,i,i,i,i,i,·,·,·,·,·,·,
CCN1CCN(c2ncnc3ccc(Br)cc23)CC1,-7.62*,i,i,i,i,·,·,·,·,i,i,TRPC4 spec 2=i;TRPC4 spec=i;HEK293 MPD ctr 2-1=i;HEK293 MPD ctr-1=-192.5%*
O=C(O)C(O)(c1ccccc1)C1CCCC1 (stereo unspecified),i,i,i,i,i,·,·,·,·,·,·,
Oc1ccc(C2=CCNCC2)cc1O,i,i,i,i,i,·,·,·,·,·,·,
C[C@]12CCC3[C@@H](CCC4=CC(=O)CC[C@@]43CO)C1CCC2=O (stereo partly specified),i,i,i,i,i,·,·,·,·,·,·,
Cc1ccc(N=C(/N=C(\N)N[N+](=O)[O-])Nc2ccc(C)cc2)cc1,i,i,i,i,i,·,·,·,·,·,·,
C[N+]1(C)[C@@H]2CC[C@H]1CC(OC(=O)C(c1ccccc1)c1ccccc1)C2 (stereo partly specified),-5.32*,i,i,i,i,i,91.0%*,i,i,96.0%*,i,
Cc1[nH]c2ccccc2c1CCCNC1CCCCC1,-5.66*,i,i,i,i,i,i,i,44.0%*,i,i,
CCCCn1c(NS(=O)(=O)c2ccccc2)c(C(=O)OCC)c2nc3ccccc3nc21,i,i,i,i,i,·,·,·,·,·,·,

# Screening data as filed in PubChem BioAssay.
